In data set [1] the test system is human constitutive 20S proteasome. Briefly: Small peptide. The note with it: for max fold increase, chymotrypsin-like site: Suc-LLVY-AMC; for max fold increase, caspase-like site: Z-LLE-AMC. It counts as biochemical. The method in brief: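 Human constitutive 20S proteasome (1 nM) in 38 mM Tris-HCl, 100 mM NaCl, pH 7.8 was preincubated with compound (8-point, 1.25–80 μM) at 37 °C. AMC substrates were added alone (final Suc-LLVY-AMC 20 µM, Z-LLE-AMC 20 µM, Boc-LRR-AMC 40 μM) or combined (6.67 μM each final). Fluorescence (380/460 nm) was read over 1 h at 37 °C. Hydrolysis rate was expressed as fold change versus vehicle.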

In another data set the test system is 26S proteasome. As to the kind of experiment: Small peptide. It is filed as biochemical. The following applies: only at the highest concentration.
Data set [2] deals with GFP-ODC. As to the kind of experiment: Cellular degradation of GFP-ODC. It is filed as cell-based, human. The note with it: 16 h, HEK-293T stably expressing GFP-ODC. The essentials: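 HEK-293T stably expressing GFP-ODC were grown to 80% confluency in 60 mm plates and treated 16 h with compound or DMSO. Controls: 5 μM bortezomib, 20 μM chlorpromazine. Cells were pelleted, PBS-washed and lysed in RIPA with protease inhibitors (20 min on ice). Western blot followed; only the full-length 75 kDa GFP-ODC band was quantified, in triplicate.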

In data set [3] the test system is GFP-ODC. As to the kind of experiment: Cell-based GFP-ODC AlphaLISA. Also noted: species or system human. The note with it: for IC50: Homo sapiens, HEK-293T, read-out: IC50 of the AlphaLISA signal; for reduction of the GFP-ODC AlphaLISA signal: 8-point titration, fresh powder stocks. The method in brief: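 HEK-293T cells stably expressing GFP-ODC, from a flow-sorted medium-GFP expressor pool, were plated at 10,000 cells/well in phenol red-free DMEM and dosed with compound or DMSO at plating. Cells were lysed in Surefire lysis buffer with shaking for 30 min at RT. Biotinylated anti-ODC plus anti-GFP acceptor bead (10× mix) went on for 1 h in the dark, then streptavidin donor bead for 30 min. Alpha signal read. Wells without anti-ODC served as negative control.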
Background: In Alpha technology, singlet oxygen from a donor bead excites a nearby acceptor bead.

A short description of data set [4]: Cell viability, parallel CellTiter-Glo assay. The note with it: human, HEK-293T cells stably expressing GFP-ODC. It counts as cell-based, human. Background: In ATP-based viability assays light output follows the ATP content of the culture.
In the next data set the test system is HEK-293T cells. As to the kind of experiment: Cell viability, parallel CellTiter-Glo assay. It counts as cell-based, human. The following applies: HEK-293T cells stably expressing GFP-ODC, 8-point titration.
In data set [5] the test system is purified human 20S proteasome. As to the kind of experiment: In vitro degradation of α-synuclein by purified 20S proteasome. It counts as biochemical. The note with it: 3 h, compared to untreated proteasome. The essentials: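 Purified human 20S proteasome in 50 mM HEPES, 5 mM DTT, pH 7.2 was preincubated with compound or DMSO for 45 min at 37 °C. Purified α-synuclein was then added and incubated 3 h at 37 °C; final reaction was 0.3 μM α-synuclein and 10 nM proteasome. GAPDH (0.5 μM) was added as loading control. α-Synuclein remaining was quantified by western blot versus DMSO.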

The next data set concerns K48 ubiquitin. Briefly: Cellular K48 ubiquitin levels. It is filed as cell-based, human. The following applies: same cell lysates as the GFP-ODC western blot. A general note: In western blotting, separated proteins are transferred to a membrane and probed.
Data set [6] in a line: Solubility observed in the AlphaLISA dose response. It is filed as physicochemical. The note with it: at higher concentrations of the dose response.
The subject of a further data set is EGFR. The note with it: read-out: IC50 for EGFR tyrosine kinase inhibition; reported value; cited from earlier work.
Where [7] appears, read: combination of the three fluorogenic peptide probes.

`CN(C)CCCN1c2ccccc2Sc2ccc(Cl)cc21` [CPZ, chlorpromazine]: the “overall max fold increase of 20S proteasome activity” value (from here on “overall max fold increase”) in data set [1] (setting [7]) is recorded as 6.3 fold. Also, the “catalytic sites of the 20S proteasome activated” value in data set [1] (individual fluorogenic peptide substrates) was “only activated the chymotrypsin-like site”. Besides, in the data set with 26S proteasome, the “activation of the 26S proteasome” value is listed as 2 fold. The “full-length GFP-ODC remaining” value in the data set with GFP-ODC [2] (20 μM compound) is on record as 97%.
`CCN(CC)CCNc1ccc(CO)c2sc3ccccc3c(=O)c12` [Hycanthone]: the IC50 in the data set with GFP-ODC [3] is 15.1 µM. Besides, the CC50 in data set [4] came out at 69.7 µM.
For the compound `CCN(CC)CCCC(C)Nc1c2ccc(Cl)cc2nc2ccc(OC)cc12` (centres unmarked) [Quinacrine], the half-maximal inhibitory concentration (IC50) with GFP-ODC [3] turned out to be 4.8 µM.
Regarding `CC(C)C[C@H]1C(=O)N2CCC[C@H]2[C@]2(O)O[C@](NC(=O)[C@@H]3C=C4c5cccc6[nH]c(Br)c(c56)C[C@H]4N(C)C3)(C(C)C)C(=O)N12` [bromocriptine], the “reduction of the GFP-ODC AlphaLISA signal” value (“reduction” below) with GFP-ODC [3] is given as “did not reduce the AlphaLISA signal below 50% (Figure S2) or did not reduce the AlphaLISA signal without significant cell death”.
As for `C#Cc1cccc(Nc2ncnc3cc(OCCOC)c(OCCOC)cc23)c1` [erlotinib], the figures for the half-inhibitory concentration (IC50) in the data set on GFP-ODC [3] and in the data set with EGFR were 5.4 µM and 0.002 µM, respectively. Further, in the data set on HEK-293T cells, the cell cytotoxicity result is listed as “no significant cell cytotoxicity”. Moreover, the “max fold increase, trypsin-like site” value in data set [1] (Boc-LRR-AMC) was 5.9 fold. Further, in data set [1], the “max fold increase, chymotrypsin-like site” value stood at 5.1 fold. Further, the “max fold increase, caspase-like site” value in [1] is reported as 3.1 fold. Besides, in data set [1] (setting [7]), the “overall max fold increase” value turned out to be 5.7 fold. The “EC200, concentration at which the rate of proteolysis was doubled compared to the vehicle control” value in data set [1] (combination of the three fluorogenic peptide probes, 1 nM 20S) stood at 12 µM. The “activation of the 26S proteasome” value in the data set with 26S proteasome is given as 2.5- to 3 fold. The values for the α-synuclein remaining in data set [5] (10 μM compound) and in data set [5] (20 μM compound) were 68% and 48%, respectively. Besides, the “full-length GFP-ODC remaining” value in the data set with GFP-ODC [2] (10 μM compound) stood at 34%; with GFP-ODC [2] (20 μM compound), 16%. In addition, the “effect on K48 ubiquitin / levels of ubiquitinylated proteins” value with K48 ubiquitin is given as “no impact on the levels of ubiquitinylated proteins”. Also, the solubility result in data set [6] is recorded as “poor solubility at higher concentrations”.
For the compound `CNCCC(Oc1ccc(C(F)(F)F)cc1)c1ccccc1` (centres unmarked) [fluoxetine], the “reduction” value in the data set with GFP-ODC [3] is on record as “did not reduce the AlphaLISA signal below 50% (Figure S2) or did not reduce the AlphaLISA signal without significant cell death”.
The same measure, in the same setting: the result for `COC(=O)C[C@](O)(CCCC(C)(C)O)C(=O)O[C@@H]1C(OC)=C[C@]23CCCN2CCc2cc4c(cc2[C@H]13)OCO4` [homoharringtonine] reads “significantly decreased the AlphaLISA signal but not in a dose-dependent manner”.
Regarding `O=C(N/N=C/c1ccc([N+](=O)[O-])o1)c1ccc(O)cc1` [nifuroxazide], the cell cytotoxicity entry in the data set on HEK-293T cells was “low cytotoxicity”.
`COc1cc2nc(N3CCN(C(=O)c4ccco4)CC3)nc(N)c2cc1OC` [prazosin]: the “reduction” value in the data set on GFP-ODC [3] was “did not reduce the AlphaLISA signal below 50% (Figure S2) or did not reduce the AlphaLISA signal without significant cell death”. Moreover, in data set [1], the “max fold increase, chymotrypsin-like site” value amounted to 3.5 fold and the “max fold increase, caspase-like site” value stood at 5.8 fold. For the same compound, the “overall max fold increase” value in [1] (setting [7]) is 4.5 fold. Further, the “activation of the 26S proteasome” value with 26S proteasome was 2.5- to 3 fold. Besides, the “full-length GFP-ODC remaining” value in the data set on GFP-ODC [2] (20 μM compound) is recorded as 84%.
On to `CC(=O)S[C@@H]1CC2=CC(=O)CC[C@]2(C)[C@H]2CC[C@@]3(C)[C@@H](CC[C@@]34CCC(=O)O4)[C@H]12` [spironolactone], for which the cell cytotoxicity result in the data set with HEK-293T cells is recorded as “low cytotoxicity”.
With `CN1CCN(CC/C=C2/c3ccccc3Sc3ccc(S(=O)(=O)N(C)C)cc32)CC1` [thiothixene], the “reduction” value with GFP-ODC [3] is recorded as “did not reduce the AlphaLISA signal below 50% (Figure S2) or did not reduce the AlphaLISA signal without significant cell death”.
Regarding `CC(C)[C@]12O[C@H]1[C@@H]1O[C@]13[C@]1(O[C@H]1C[C@H]1C4=C(CC[C@@]13C)C(=O)OC4)[C@@H]2O` [triptolide], the “reduction” value with GFP-ODC [3] is “significantly decreased the AlphaLISA signal but not in a dose-dependent manner”.

Broadly, the IC50 is the point on the concentration scale where inhibition reaches its midpoint. In general, CC50 refers to the concentration giving 50% cytotoxicity. A lower CC50 goes with greater toxicity to the cells.
